Laboratory results published in ChEMBL document CHEMBL4130550, “Antiproliferative Dimeric Aporphinoid Alkaloids from the Roots of Thalictrum cultratum” (J Nat Prod, 2017).
Active and inactive are the calls of the source. The calls are words filed in the database; no cut-off is given here.

Tests used:
HL-60 [1] = test: Cell cycle arrest in human HL60 cells assessed as accumulation at G1 phase at 0.06 uM after 24 hrs by propidium iodide staining based flow cytometric method (reference value: 43.32%); type: functional
HL-60 [2] = test: Cell cycle arrest in human HL60 cells assessed as accumulation at S phase at 0.3 uM after 24 hrs by propidium iodide staining based flow cytometric method (reference value: 25.75%); type: functional
HL-60 [3] = test: Cell cycle arrest in human HL60 cells assessed as accumulation at G1 phase at 1.5 uM after 24 hrs by propidium iodide staining based flow cytometric method (reference value: 43.32%); type: functional
HL-60 [4] = test: Induction of morphological changes in human HL60 cells assessed as chromatin condensation at 0.06 to 1.5 uM after 24 hrs by Hoechst 33258 staining based fluorescence microscopic analysis; type: functional, cell-based
HL-60 [5] = test: Induction of apoptosis in human HL60 cells assessed as early apoptotic cells at 0.06 uM after 24 hrs by Annexin-V-APC/7-AAD staining based flow cytometric method (reference value: 2.26%); type: functional
How it was run: (§1)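 HL-60 are seeded overnight in six-well plates, then treated in triplicate with 0.06, 0.3 or 1.5 μM, or untreated, for 24 h. Cells are washed in PBS and taken up in annexin V binding buffer. Annexin V-APC is added for 15 min in the dark at 25 °C, and 7-AAD just before flow cytometry. Early apoptosis is annexin V-APC only; late apoptosis is annexin V-APC/7-AAD.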

HL-60 [6] = test: Induction of apoptosis in human HL60 cells assessed as live cells at 0.3 uM after 24 hrs by Annexin-V-APC/7-AAD staining based flow cytometric method (reference value: 95.31%); type: functional; how it was run: as §1
HL-60 [7] = test: Induction of apoptosis in human HL60 cells assessed as early apoptotic cells at 0.3 uM after 24 hrs by Annexin-V-APC/7-AAD staining based flow cytometric method (reference value: 2.26%); type: functional; how it was run: as §1
HL-60 [8] = test: Induction of apoptosis in human HL60 cells after 24 hrs by Annexin-V-APC/7-AAD staining based flow cytometric method; type: functional, cell-based; how it was run: as §1
HL-60 [9] = test: Induction of apoptosis in human HL60 cells assessed as live cells at 1.5 uM after 48 hrs by Annexin-V-FITC/propidium iodide staining based flow cytometric method (reference value: 94.19%); type: functional
HL-60 [10] = test: Induction of apoptosis in human HL60 cells assessed as early apoptotic cells at 1.5 uM after 48 hrs by Annexin-V-FITC/propidium iodide staining based flow cytometric method (reference value: 2.8%); type: functional
HL-60 [11] = test: Induction of apoptosis in human HL60 cells assessed as late apoptotic cells at 1.5 uM after 48 hrs by Annexin-V-FITC/propidium iodide staining based flow cytometric method (reference value: 2.53%); type: functional
HL-60 [12] = test: Induction of apoptosis in human HL60 cells assessed as early apoptotic cells at 1.5 uM after 72 hrs by Annexin-V-FITC/propidium iodide staining based flow cytometric method (reference value: 2.8%); type: functional
HL-60 [13] = test: Induction of apoptosis in human HL60 cells assessed as necrotic cells at 1.5 uM after 72 hrs by Annexin-V-FITC/propidium iodide staining based flow cytometric method (reference value: 0.47%); type: functional
HL-60 [14] = test: Induction of mitochondrial membrane potential loss in human HL60 cells assessed as collapse of the mitochondrial membrane potential at 0.06 uM after 24 hrs by JC1 staining based flow cytometric method (reference value: 0.58%); type: functional
HL-60 [15] = test: Induction of mitochondrial membrane potential loss in human HL60 cells assessed as intact mitochondrial membrane potential at 0.06 uM after 24 hrs by JC1 staining based flow cytometric method (reference value: 99.42%); type: functional
HL-60 [16] = test: Induction of mitochondrial membrane potential loss in human HL60 cells assessed as collapse of the mitochondrial membrane potential at 0.3 uM after 24 hrs by JC1 staining based flow cytometric method (reference value: 0.58%); type: functional
HL-60 [17] = test: Induction of mitochondrial membrane potential loss in human HL60 cells assessed as intact mitochondrial membrane potential at 1.5 uM after 24 hrs by JC1 staining based flow cytometric method (reference value: 99.42%); type: functional

Work on `COc1cc2c(c(Oc3ccc(C[C@H]4c5cc(OC)c6c(c5CCN4C)OCO6)cc3)c1OC)C[C@H]1c3c(c(OC)c(OC)c(OC)c3-2)CCN1C` yielded an Activity (HL-60 [1]) of 44.01%, an Activity (HL-60 [2]) of 42.51% and an Activity (HL-60 [3]) of 33.02%. The Activity (HL-60 [4]) was “Active”, the Activity (HL-60 [5]) was 8.57% and the Activity (HL-60 [6]) was 69.73%. For the same molecule, the Activity (HL-60 [7]) was 22.76%, the Activity (HL-60 [8]) was “Dose-dependent effect” and the Activity (HL-60 [9]) was 52.96%. It also gave an Activity (HL-60 [10]) of 28.78%, an Activity (HL-60 [11]) of 17.69% and an Activity (HL-60 [12]) of 31.46%. The Activity (HL-60 [13]) was 0.79%, the Activity (HL-60 [14]) was 24.1% and the Activity (HL-60 [15]) was 75.9%. For the same molecule, the Activity (HL-60 [16]) was 33.5% and the Activity (HL-60 [17]) was 40.9%.
